This is an account of results in ChEMBL document CHEMBL1955742, “Synthesis and SAR studies of phenanthroindolizidine and phenanthroquinolizidine alkaloids as potent anti-tumor agents” (2012).

Holding throughout (assay type): functional
Experiment [1] deals with A549. Description: Antiproliferative activity against human A549 cells at 10^-6 mol/L after 72 hrs by MTT assay. The conditions noted are these: A549, 72 h.
Experiment [2] concerns A549. Description: Antiproliferative activity against human A549 cells at 10^-8 mol/L after 72 hrs by MTT assay. The conditions noted are these: A549, 72 h. Background: Formazan colour is commonly taken as a measure of viable cells.
The test system of experiment [3] is HL-60. Description: Antiproliferative activity against human HL60 cells at 10^-8 mol/L after 72 hrs by SRB assay. As to conditions: HL-60, 72 h. (In general: In SRB staining, fixed cells bind dye roughly in proportion to their protein.)
Experiment [4] relates to HL-60. Nature of the experiment: Antiproliferative activity against human HL60 cells at 10^-7 mol/L after 72 hrs by SRB assay. The conditions noted are these: HL-60, 72 h.
For experiment [5], the system named is A549. Nature of the experiment: Antiproliferative activity against human A549 cells after 72 hrs by MTT assay. As to conditions: Homo sapiens, A549, 72 h. The procedure, abridged: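 A549 human lung adenocarcinoma epithelial cells were seeded and grown for 24 h, then exposed to compounds for a further 72 h. Proliferation was read by MTT, as assigned in the table footnote. GI50 was calculated by the Logit method from at least three independent experiments.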

In experiment [6] the test system is HL-60. Description: Antiproliferative activity against human HL60 cells after 72 hrs by SRB assay. As to conditions: Homo sapiens, HL-60, 72 h. The procedure, abridged:
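HL60 human promyelocytic leukemia cells were seeded and grown for 24 h, then given compounds and cultured for another 72 h. Read-out was SRB, per the table footnote. GI50 was obtained by the Logit method from three or more independent experiments.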

The test system of experiment [7] is HL-60. Nature of the experiment: Antiproliferative activity against human HL60 cells at 10^-6 mol/L after 72 hrs by SRB assay. The conditions noted are these: HL-60, 72 h.
The test system of experiment [8] is A549. Description: Antiproliferative activity against human A549 cells at 10^-7 mol/L after 72 hrs by MTT assay. The conditions noted are these: A549, 72 h.

Turning to `COc1cc2c3c(c4ccc(O)cc4c2cc1OC)CN1CCC[C@H]1C3`, the inhibition at 1 µM came out at 85.9% in the experiment with A549 [1] and 85.8% in the experiment on HL-60 [7]. Also, the inhibition at 0.01 µM is 21.9% in the experiment on A549 [2] and 37.4% in the experiment on HL-60 [3]. Besides, the inhibition at 0.1 µM in the experiment with HL-60 [4] was 76.1%; in the experiment with A549 [8] it was 71.3%. Further, the 50% growth inhibitory concentration (GI50) in the experiment with A549 [5] turned out to be 40 nM; in the experiment on HL-60 [6], 100 nM.

Take `COc1cc2c3c(c4cc5c(cc4c2cc1OC)OCCO5)CN1CCCC1C3` (racemic): the figures for the inhibition at 1 µM in the experiment with A549 [1] and with HL-60 [7] were 85.6% and 84.4%, respectively. Besides, the inhibition at 0.01 µM in the experiment on A549 [2] came out at 2.1%; in the experiment on HL-60 [3], 16%. Moreover, the inhibition at 0.1 µM in the experiment with HL-60 [4] stood at 52.2%; in the experiment with A549 [8], 78.9%. Moreover, halving of growth in the experiment with A549 [5] (GI50) required 970 nM.

As for `COc1cc2c3c(c4cc(OC)c(OC)cc4c2cc1OC)[C@@H](O)[C@H]1CCCN1C3`, the inhibition at 1 µM in the experiment on A549 [1] was determined as 68.9%; in the experiment with HL-60 [7] it was 76%. Besides, the inhibition at 0.01 µM in the experiment with A549 [2] was 12.3%; with HL-60 [3], 12.7%. Further, the inhibition at 0.1 µM with HL-60 [4] stood at 37.1%; in the experiment on A549 [8] it was 31.3%. In the experiment with A549 [5], this compound yielded a 50% growth inhibitory concentration (GI50) of 1290 nM.

Regarding `COc1cc2c3c(c4cc(OC)c(OC)cc4c2cc1OC)[C@H](O)[C@@H]1CCCN1C3`, the inhibition at 1 µM with A549 [1] was 80.9%; in the experiment on HL-60 [7], 85%. Moreover, the inhibition at 0.01 µM in the experiment on A549 [2] amounted to 17.1%; in the experiment on HL-60 [3] it was 34.5%. Moreover, the inhibition at 0.1 µM is 59.5% in the experiment on HL-60 [4] and 55% in the experiment on A549 [8]. In the experiment on A549 [5], this compound showed a GI50 of 670 nM.

In the case of `COc1cc2c3c(c4cc(OC)c(OC)cc4c2cc1OC)CN1CCCC1C3` (racemic) [(+/-)-TYLOPHORINE], the inhibition at 1 µM in the experiment on A549 [1] was 72.3%; in the experiment on HL-60 [7], 71.3%. The values for the inhibition at 0.01 µM in the experiment on A549 [2] and with HL-60 [3] were 6% and 14.9%, respectively. Besides, the inhibition at 0.1 µM was 40.5% with HL-60 [4] and 61.4% in the experiment on A549 [8]. In addition, the GI50 is 1300 nM in the experiment on A549 [5] and 100 nM in the experiment with HL-60 [6].

For `COc1cc2c3c(c4cc5c(cc4c2cc1OC)OCCO5)CC1CCCN1C3` (racemic), the figures for the inhibition at 1 µM in the experiment with A549 [1] and with HL-60 [7] were 87.4% and 83.1%, respectively. For the same compound, the values for the inhibition at 0.01 µM in the experiment with A549 [2] and in the experiment with HL-60 [3] were 14% and 3.8%, respectively. The inhibition at 0.1 µM with HL-60 [4] worked out at 37%; with A549 [8], 58.2%. In addition, it took 360 nM to inhibit growth in the experiment with A549 [5] by half (GI50).

With `COc1cc2c3c(c4ccc(O)cc4c2cc1OC)CN1CCC[C@@H]1C3`, the inhibition at 1 µM came to 94.8% in the experiment on A549 [1] and 89.7% in the experiment on HL-60 [7]. Further, the figures for the inhibition at 0.01 µM in the experiment on A549 [2] and in the experiment on HL-60 [3] were 86% and 86.5%, respectively. The inhibition at 0.1 µM with HL-60 [4] was 87.1%; in the experiment on A549 [8], 92.3%. For the same compound, the GI50 with A549 [5] and in the experiment on HL-60 [6] was < 1 nM in each case.

In general, inhibition refers to the relative decrease from the control value, in per cent. As usually defined, the GI50 is the concentration at which growth is held to half of that of the control. Higher therefore signals lower sensitivity of the cells.
